Laboratory results reported in ChEMBL document CHEMBL1212806, “Chemoselective small molecules that covalently modify one lysine in a non-enzyme protein in plasma” (Nat Chem Biol, 2010).
Calls of active or inactive are those of the source. The calls are words filed in the database; no cut-off is given here.

Columns and labels:
[1] = molecular target: T1, Transthyretin (Homo sapiens, UniProt P02766); assay: Binding affinity to wild-type TTR assessed as nonchemoselective conjugation of TTR after 18 hrs by C18-RP-HPLC
[2] = Binding affinity to TTR K15A mutant assessed as nonchemoselective conjugation of TTR after 18 hrs by C18-RP-HPLC
[3] = molecular target: T1, Transthyretin; assay: Inhibition of wild type TTR amyloidogenesis assessed as fibril formation at […] after 72 hrs at pH 4.4 by spectrophotometry relative to untreated control; parameters: scale not given: the % may be the effect or the level left
[4] = system: Transthyretin (Homo sapiens), P02766 [V50M]; assay: Inhibition of TTR V30M mutant amyloidogenesis assessed as fibril formation at […] after 72 hrs at pH 4.4 by spectrophotometry relative to untreated control; parameters: scale not given: the % may be the effect or the level left
[5] = molecular target: T1, Transthyretin; assay: Inhibition of wild type TTR amyloidogenesis assessed as fibril formation at 7.2 uM after 72 hrs at pH 4.4 by spectrophotometry relative to untreated control; parameters: scale not given: the % may be the effect or the level left
[6] = system: Transthyretin (Homo sapiens), P02766 [V50M]; assay: Inhibition of TTR V30M mutant amyloidogenesis assessed as fibril formation at 7.2 uM after 72 hrs at pH 4.4 by spectrophotometry relative to untreated control; parameters: scale not given: the % may be the effect or the level left
[7] = molecular target: T1, Transthyretin; assay: Inhibition of wild type TTR amyloidogenesis assessed as inhibition of fibril formation after 72 hrs at pH 4.4 by spectrophotometry relative to untreated control
[8] = molecular target: T1, Transthyretin; assay: Binding affinity to wild type TTR in human plasma assessed as covalent modification of TTR subunit after 18 hrs by RP-HPLC analysis; format: cell-free
[9] = molecular target: T1, Transthyretin; assay: Binding affinity to wild type TTR tetramer in human plasma assessed as covalent chemoselective amide bond formation with Lys15 residue of TTR subunit at 7.2 uM after 18 hrs by RP-HPLC analysis; format: cell-free
[10] = species on record: Homo sapiens; assay: Binding affinity to TTR K15A mutant tetramer in human plasma assessed as covalent chemoselective amide bond formation with residue-15 of TTR subunit at 7.2 uM after 18 hrs by RP-HPLC analysis; format: cell-free
[11] = molecular target: T1, Transthyretin; assay: Stabilization of wild-type TTR tetramer assessed as time needed for 95% TTR-compound conjugate formation by C18-RP-HPLC
[12] = molecular target: T1, Transthyretin; assay: Stabilization of wild-type TTR tetramer assessed as rate of TTR-compound conjugate formation by C18-RP-HPLC
[13] = Toxicity in human IMR32 cells assessed as reduction of cell viability after 24 hrs by resazurin reduction assay; format: cell-based; conditions: imr-32, 24 h
Outline: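 IMR-32 cells (6,000/well, overnight) were exposed 24 h at 37 °C to compound preincubated 18 h at 37 °C in HBSS without TTR, diluted 1:1 in supplemented Opti-MEM. Viability was read by resazurin fluorescence (Ex/Em 530/590, 1 h), as % of vehicle-treated cells after blank subtraction.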

[14] = molecular target: T1, Transthyretin; assay: Binding affinity to TTR in human plasma at 10.8 uM after 24 hrs RP-HPLC analysis; format: cell-free
[15] = molecular target: T1, Transthyretin; assay: Binding affinity to wild type TTR assessed as induction of benzoylation at Lys15 residue of TTR subunit by LC-MS method
[16] = molecular target: T1, Transthyretin; assay: Inhibition of wild type TTR induced cytotoxicity in human IMR32 cells assessed as cell viability after 24 hrs by resazurin reduction assay; format: cell-based; conditions: IMR-32
Outline: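 IMR-32 neuroblastoma cells were seeded at 6,000/well in Opti-MEM with 5% FBS and grown overnight. Cold-purified WT-TTR in HBSS was preincubated 18 h at 37 °C with compound, then diluted 1:1 in supplemented Opti-MEM onto cells. After 24 h at 37 °C, resazurin was added and fluorescence read (Ex/Em 530/590) after 1 h. Results are % of vehicle, blank-subtracted, mean ± SE of 2 experiments, at least triplicate.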

[17] = molecular target: T1, Transthyretin; assay: Inhibition of wild type TTR amyloidogenesis assessed as fibril formation at 1.8 to 2.7 uM after 120 hrs at pH 4.4 by spectrophotometry relative to untreated control
[18] = molecular target: T1, Transthyretin; assay: Noncovalent binding affinity to wild type TTR T4 site assessed as fibril formation at 7.2 uM after 72 hrs at pH 4.4 by RP-HPLC analysis
[19] = molecular target: T1, Transthyretin; assay: Noncovalent binding affinity to TTR K15A mutant T4 site assessed as fibril formation at 7.2 uM after 72 hrs at pH 4.4 by RP-HPLC analysis

SMILES | Activity [1] | Activity [3] | Activity [4] | Activity [5] | Activity [6] | inhibition [7] | Activity [8] | Activity [9] | Activity [10] | TIME [11] | Activity [13] | Activity [14] | Activity [15] | inhibition [16] | other results
Cc1cc(/C=C/c2ccc(C(=O)Oc3ccccc3[N+](=O)[O-])cc2)cc(C)c1O | Active | – | – | – | – | – | – | – | – | – | – | – | – | – | Activity [2]: Active
Cc1cc(/C=C/c2cccc(C(=O)Sc3ccccc3)c2)cc(C)c1O | – | 16% | 34% | 2% | 3% | Dose-dependent effect | 48% | Active | inactive | 1.35 h | Non-toxic | Active | Active | Dose-dependent effect | T1/2 [12]: 15 min
Cc1cc(/C=C/c2cccc(C(=O)O)c2)cc(C)c1O | – | – | – | – | – | Dose-dependent effect | – | – | – | – | Non-toxic | – | – | Dose-dependent effect | IC50 [7]: 3070 nM; inhibition [17]: Active; Activity [18]: Active; Activity [19]: Active
Cc1cc(/C=C/c2ccccc2)cc(C)c1O | – | – | – | – | – | Dose-dependent effect | – | – | – | – | Non-toxic | – | – | Dose-dependent effect | inhibition [17]: Active; Activity [18]: Active; Activity [19]: Active
Cc1cc(/C=C/c2cccc(C(=O)Oc3ccccc3[N+](=O)[O-])c2)cc(C)c1O | – | 21% | 33% | 4% | 3% | Dose-dependent effect | 49% | Active | inactive | 0.983 h | – | Active | Active | – | IC50 [7]: 2260 nM; T1/2 [12]: 5 min
O=C(Sc1ccccc1)c1cccc(/C=C/c2cc(Br)c(O)c(Br)c2)c1 | – | 12% | 17% | 2% | 3% | Dose-dependent effect | 36% | Active | inactive | 21.2 h | – | Active | Active | – | –
Cc1cc(/C=C/c2ccc(C(=O)Oc3ccc(F)cc3)cc2)cc(C)c1O | Active | – | – | – | – | – | – | – | – | – | – | – | – | – | –
Cc1cc(/C=C/c2cccc(C(=O)Oc3ccc(F)cc3)c2)cc(C)c1O | – | – | – | – | – | – | – | – | inactive | 21.9 h | Non-toxic | – | – | – | –
Cc1cc(/C=C/c2ccc(C(=O)Sc3ccccc3)cc2)cc(C)c1O | Active | – | – | – | – | – | – | – | – | – | – | – | – | – | –
